In ChEMBL document CHEMBL3621102, “Structure-activity study of quinazoline derivatives leading to the discovery of potent EGFR-T790M inhibitors” (Eur J Med Chem, 2015):
Active and inactive are the calls of the source. No cut-off for these calls is given here.

Legend:
Mus musculus [1] = test: Toxicity in NCI-H1975 xenografted BALB/c mouse assessed as induction of eye disease at 8 mg/kg po, qd for 21 days; assay type: organism-based; settings: in vivo, 504 h
How it was run: (§1)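 Athymic mice bearing subcutaneous right-flank xenografts (2 × 10⁶ cells, dosed at 100–300 mm³; n = 6 per group; vehicle controls). Health was observed daily and body weight measured on indicated days. Body weight change (%) = (Wt/W0 − 1) × 100 against predosing weight, given as group mean ± SEM.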

Mus musculus [2] = test: Toxicity in NCI-H1975 xenografted BALB/c mouse assessed as induction of weakness at 8 mg/kg po, qd for 21 days; assay type: organism-based; settings: in vivo, 504 h; how it was run: as §1
[3] = Toxicity in NCI-H1975 xenografted BALB/c mouse assessed as induction of mouse mortality at 8 mg/kg po, qd for 9 days; assay type: organism-based; settings: in vivo
How it was run: (§2)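 Athymic mice received 2 × 10⁶ NCI-H1975 cells subcutaneously in the right flank. When tumours reached 100–300 mm³, mice were randomised into control and treatment groups (n = 6 per group), and controls got vehicle alone. Health was checked daily, and body weight and tumour size were measured on set days during treatment.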

Mus musculus [4] = test: Toxicity in NCI-H1975 xenografted BALB/c mouse assessed as induction of lethargy at 8 mg/kg po, qd for 21 days; assay type: organism-based; settings: in vivo, 504 h; how it was run: as §1
[5] = molecular target: Epidermal growth factor receptor (Homo sapiens, UniProt P00533); test: Inhibition of EGFR (unknown origin) by ELISA method
Mus musculus [6] = test: Toxicity in NCI-H1975 xenografted BALB/c mouse assessed as induction of exfoliative skin disorder at 8 mg/kg po, qd for 21 days; assay type: organism-based; settings: in vivo, 504 h; how it was run: as §1
NCI-H1975 [7] = test: Antitumor activity against human NCI-H1975 cells xenografted in BALB/c mouse assessed as tumor growth inhibition at 8 mg/kg po, qd for 21 days; assay type: functional, organism-based
How it was run: (§3)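 Athymic mice received 2 × 10⁶ tumour cells subcutaneously in the right flank. At 100–300 mm³ they were randomised to control and treatment groups (n = 6); controls received vehicle alone. Tumour volume = length × width²/2 and RTV = Vt/V0.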

NCI-H1975 [8] = test: Antiproliferative activity against human NCI-H1975 cells assessed as growth inhibition; assay type: functional
How it was run: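 NCI-H1975 cells were grown in RPMI with 1 mM sodium pyruvate, 10% FBS and 1% penicillin-streptomycin, under humidified 5% CO₂ at 37 °C. Growth inhibition was read as GI₅₀.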

Mus musculus [9] = test: Toxicity in NCI-H1975 xenografted BALB/c mouse assessed as body weight loss at 8 mg/kg po, qd for 21 days; assay type: organism-based; settings: in vivo, 504 h; how it was run: as §1
Mus musculus [10] = test: Toxicity in NCI-H1975 xenografted BALB/c mouse assessed as skin toxicity at 10 mg/kg po, qd for 21 days; assay type: organism-based; settings: in vivo, 504 h; how it was run: as §1
Mus musculus [11] = test: Toxicity in NCI-H1975 xenografted BALB/c mouse assessed as body weight change at 10 mg/kg po, qd for 21 days; assay type: organism-based; settings: in vivo, 504 h; how it was run: as §1
NCI-H1975 [12] = test: Antitumor activity against human NCI-H1975 cells xenografted in BALB/c mouse assessed as tumor growth inhibition at 10 mg/kg po, qd for 21 days; assay type: functional, organism-based; how it was run: as §3
Mus musculus [13] = test: Toxicity in NCI-H1975 xenografted BALB/c mouse assessed as body weight loss at 10 mg/kg po, qd for 21 days; assay type: organism-based; settings: in vivo, 504 h; how it was run: as §1
Mus musculus [14] = test: Toxicity in NCI-H1975 xenografted BALB/c mouse at 10 mg/kg po, qd for 7 days measured after drug cessation; assay type: organism-based; settings: in vivo, 168 h; how it was run: as §1
[15] = Toxicity in NCI-H1975 xenografted BALB/c mouse assessed as induction of mouse mortality at 10 mg/kg po, qd for days; assay type: organism-based; settings: in vivo; how it was run: as §2
[16] = Toxicity in NCI-H1975 xenografted BALB/c mouse assessed as induction of mouse mortality at 20 mg/kg po, qd for 7 days; assay type: organism-based; settings: in vivo; how it was run: as §2
NCI-H1975 [17] = test: Antitumor activity against human NCI-H1975 cells xenografted in BALB/c mouse assessed as tumor growth inhibition at 20 mg/kg po, qd for 21 days relative to control; assay type: functional; how it was run: as §3
Mus musculus [18] = test: Toxicity in NCI-H1975 xenografted BALB/c mouse assessed as body weight loss at 20 mg/kg po, qd for 21 days; assay type: organism-based; settings: in vivo, 504 h; how it was run: as §1

Chain of Epidermal growth factor receptor (P00533 whole entry): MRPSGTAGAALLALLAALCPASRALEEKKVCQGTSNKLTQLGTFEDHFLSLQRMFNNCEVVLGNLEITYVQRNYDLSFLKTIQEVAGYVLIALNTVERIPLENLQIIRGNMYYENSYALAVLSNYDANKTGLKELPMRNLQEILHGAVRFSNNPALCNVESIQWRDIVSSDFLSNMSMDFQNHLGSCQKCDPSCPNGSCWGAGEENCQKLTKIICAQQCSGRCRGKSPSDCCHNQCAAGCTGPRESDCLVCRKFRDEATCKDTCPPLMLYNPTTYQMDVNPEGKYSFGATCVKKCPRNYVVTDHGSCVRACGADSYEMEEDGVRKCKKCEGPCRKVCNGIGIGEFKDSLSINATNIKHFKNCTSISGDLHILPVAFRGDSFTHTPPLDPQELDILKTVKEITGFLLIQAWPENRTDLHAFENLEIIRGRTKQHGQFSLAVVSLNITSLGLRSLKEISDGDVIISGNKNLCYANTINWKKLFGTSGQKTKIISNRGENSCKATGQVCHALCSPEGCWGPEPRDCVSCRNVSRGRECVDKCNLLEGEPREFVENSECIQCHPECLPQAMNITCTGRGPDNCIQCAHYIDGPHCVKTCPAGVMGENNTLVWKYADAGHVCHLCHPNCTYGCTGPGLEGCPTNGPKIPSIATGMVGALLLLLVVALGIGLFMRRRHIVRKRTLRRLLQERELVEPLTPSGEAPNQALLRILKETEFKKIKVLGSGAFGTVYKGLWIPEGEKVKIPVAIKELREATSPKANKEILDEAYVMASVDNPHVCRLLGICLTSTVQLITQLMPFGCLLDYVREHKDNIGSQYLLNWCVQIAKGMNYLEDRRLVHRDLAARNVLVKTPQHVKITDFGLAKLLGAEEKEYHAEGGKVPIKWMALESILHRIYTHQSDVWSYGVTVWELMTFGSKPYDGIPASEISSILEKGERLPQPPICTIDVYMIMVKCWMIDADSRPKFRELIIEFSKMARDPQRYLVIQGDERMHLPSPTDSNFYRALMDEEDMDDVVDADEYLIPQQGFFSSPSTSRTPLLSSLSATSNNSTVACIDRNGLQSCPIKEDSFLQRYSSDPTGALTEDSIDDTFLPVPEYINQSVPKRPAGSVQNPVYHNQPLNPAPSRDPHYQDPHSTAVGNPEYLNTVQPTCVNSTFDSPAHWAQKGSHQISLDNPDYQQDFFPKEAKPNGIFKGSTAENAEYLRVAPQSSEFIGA

In the case of `COc1cc2ncnc(Nc3ccc(F)c(Cl)c3)c2cc1NC(=O)/C=C/CNC1CC1`, the Activity (Mus musculus [1]) is reported as “Toxic”, the Activity (Mus musculus [2]) is reported as “Toxic” and the mortality at 216 h [3] is reported as greater than 50%. The Activity (Mus musculus [4]) was “Toxic”, the IC50 [5] was 2.1 nM and the Activity (Mus musculus [6]) was “Toxic”. For the same compound, the TGI (NCI-H1975 [7]) was “Active”, the GI50 (NCI-H1975 [8]) was 11.2 nM and the Activity (Mus musculus [9]) was “Toxic”.

For `C#Cc1cccc(Nc2ncnc3cc(OC)c(NC(=O)/C=C/CNC4CC4)cc23)c1`, the IC50 [5] was 7.9 nM, the Activity (Mus musculus [10]) was “Toxic” and the GI50 (NCI-H1975 [8]) was 18.9 nM. The Activity (Mus musculus [11]) was “Non-toxic” and the TGI (NCI-H1975 [12]) was “Active”.

In the case of `C#Cc1cccc(Nc2ncnc3cc(OCC)c(NC(=O)/C=C/CNC4CC4)cc23)c1`, the Activity (Mus musculus [13]) is reported as “Toxic”, the IC50 [5] is reported as 4.2 nM and the Activity (Mus musculus [14]) is reported as “Non-toxic”. The GI50 (NCI-H1975 [8]) was 16.5 nM and the mortality [15] was greater than 50%.

For `C#Cc1cccc(Nc2ncnc3cc(OCC)c(NC(=O)/C=C/CN(C)C4CC4)cc23)c1`, the mortality at 168 h [16] was greater than 50%, the IC50 [5] was 2.4 nM and the TGI (NCI-H1975 [17]) was “Active”. The Activity (Mus musculus [18]) was “Toxic” and the GI50 (NCI-H1975 [8]) was 41 nM.
